Ecoli WT expand = E. coli BW25113 growth inhibition, expanded screen. OD600 absorbance. growth inhibition, % at 100 µM. 98,000 tested, 0.15% active. AID 710;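 active = growth inhibition above about 50% at one test dose, limit read from the data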;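 note: growth measured after 20 h incubation at 37 °C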
tolC growth inh = blocks growth of E. coli BW25113 tolC mutant; OD615; growth inhibition, % at 10 µM (by protocol); 65,000 tested, 2.2% active;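 active = growth inhibition at or above a cutoff equal to the mean over every tested compound plus 3 SD, cut at about 60% in these data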;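 note: growth measured after 20 h incubation at 37 °C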
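Material: E. coli BW25113 ΔtolC::kan, tolC deletion mutant strain. Measure: percent growth inhibition. Schedule: 37 °C, 20 h exposure. Doses: single-point testing at 10 µM. Signal: A615 absorbance measurement. Buffer or medium: kanamycin-containing LB broth (50 µg/mL).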
PostGolgi ctrl = inhibits growth of the yeast control strain. efflux-deficient yeast background strain, growth absorbance A615, 16 h. inhibition, % at 10 µM. 98,000 tested, 5% active. AID 738
PostGolgi yeast = growth inhibition of a yeast mutant, post-Golgi transport screen. AID 739. inhibition, % at 10 µM. 98,000 tested, 0.9% active. post-Golgi transport phenotypic cell assay;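 note: yeast cells grown in 1536-well plates; yeast grown about 18 h at 30C before absorbance read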
Numbers stand for hits; 0 = inactive; - = not tested or not shown. Shown are actives, neighbours in structure and some others; about 6.3% of the full set was active somewhere. Cut-off read from the data, not from the text of the source, unless noted: active = inhibition above about 30%; inactive = the rest.

SMILES | Ecoli WT expand | tolC growth inh | PostGolgi ctrl | PostGolgi yeast
Cc1cccc(N2CCN(C(=O)c3cccc(N4C(=O)C5CC=CC(C)C5C4=O)c3)CC2)c1C (stereo unspecified) | 0 | - | 0 | 0
Cc1ccc(-n2c(C)cc(C(=S)N3CCOCC3)c2C)cc1C | 0 | - | 0 | 0
COc1ccc(C)cc1-n1nnnc1SCc1nc2ccccc2s1 | 0 | 0 | 35 | 0
N#Cc1ccc(NC(=O)Nc2ccc(Cl)cc2)cc1 | 0 | 90 | 74 | 0
CC(=O)c1sc2nc(=O)c(C)nn2c1C | 0 | 0 | 0 | 0
Cc1ccc2cc(CN(Cc3ccccc3)Cc3nnnn3C3CCCC3)c(=O)[nH]c2c1 | 0 | 73 | 39 | 0
COc1ccc(NS(=O)(=O)c2cccc3cccnc23)cc1 | - | 0 | - | -
Cn1nc(-c2ccc(N3CCOCC3)c(NS(=O)(=O)c3ccc(Cl)cc3)c2)c2ccccc2c1=O | 0 | - | 30.4 | 0
Cc1cc(C(=O)OCc2nc3ccccc3s2)c(C)o1 | 0 | 100.0 | 0 | 0
CC12CCC(C(=O)N3CCN(Cc4ccccc4)CC3)(OC1=O)C2(C)C (stereo unspecified) | 0 | 0 | 0 | 0
OC1(c2cn(Cc3ccccc3)nn2)CCCCC1 | 0 | 0 | 38.2 | 0
COc1ccc(S(=O)(=O)Cc2ccc(C(=O)N3CCN(c4ccc(Cl)cc4)CC3)o2)cc1 | 0 | 0 | 37 | 0
Cc1ccc(S(=O)(=O)NCCN=C(CN2CCOCC2)NS(=O)(=O)c2ccc(C)cc2)cc1 | 0 | 0 | 0 | 0
C/C(=N/NC(=O)c1cccs1)c1ccc(NC(=O)COc2ccc(Cl)cc2)cc1 | 0 | - | 0 | 0
Cc1ccc(-c2nnc(Sc3nc4ccccc4o3)c3ccccc23)cc1 | 0 | - | 64 | 0
Cc1ccccc1NC(=O)c1c(O)c2cccc3c2n(c1=O)CCC3 | - | 0 | - | -
CCOC(=O)c1c(-c2ccccc2)csc1NC(=O)CSc1nnnn1C | 0 | 0 | 37.9 | 0
Cc1cc(C)n(-c2nc(NC(C)(C)C)nc(NC(C)(C)C)n2)n1 | 0 | 0 | 41 | 0
O=C1c2ccccc2C(Nc2ccc3c(c2)OCCO3)N1c1ccc(Cl)cn1 (stereo unspecified) | 0 | 0 | 35 | 0
Cc1c(Cl)cccc1NC(=O)c1cc(C2CC2)on1 | 0 | 0 | 0 | 0
N=c1c(S(=O)(=O)c2ccccc2)cc2c(=O)n3ccccc3nc2n1CCN1CCOCC1 | - | 0 | - | -
Cc1cc(C)n(-c2nc3ccccc3nc2N2CCCCCC2)n1 | 0 | 74 | 39 | 0
O=C(Nc1nc2ccccc2s1)C1CC(=O)N(c2ccccc2)C1 (stereo unspecified) | 0 | - | 0 | 0
COC(=O)C1=C(N)Oc2cc(C)n(C)c(=O)c2C1c1ccc(Cl)c(Cl)c1 (stereo unspecified) | 0 | 0 | 46 | 0
CC(C)c1ccc(S(=O)(=O)c2n[nH]n3c2nc(=O)c2ccccc23)cc1 | 0 | 0 | 57.4 | 0
SMILES | Ecoli WT expand | tolC growth inh | PostGolgi ctrl | PostGolgi yeast
COc1cccc(-n2c(SCC(=O)N3CCCC3)nc3c([nH]c4ccccc43)c2=O)c1 | - | 0 | - | -
CCOC(=O)C1=C(CSc2nc3ccccc3s2)NC(=O)NC1c1ccc(OC)cc1 (stereo unspecified) | 0 | - | 42 | 0
Cc1cccc(NC(=O)c2cc3n(n2)C(C(F)(F)F)CC(c2ccc4c(c2)OCO4)N3)c1 (stereo unspecified) | 0 | 68.4 | 57.8 | 0
Cc1ccc(S(=O)(=O)N2CCN(c3ccc4nnc(-c5ccccc5)n4n3)CC2)cc1 | 0 | - | 34.2 | 0
Cc1ccc(NC(=O)CSc2nnc(-c3ccncc3)n2N)cc1C | 0 | 0 | 0 | 0
CCCCOc1ccc(/C=N/NC(=O)c2csc(C)c2C)cc1 | 0 | - | 35 | 0
COC(=O)C1CCN(C(=O)c2ccccc2Oc2ccccc2)CC1 | 0 | 0 | 0 | 0
O=C(Nc1ccccc1Cl)c1ccccc1Cl | 0 | - | 0 | 0
CN1CCC(=NNC(=O)CSCc2ccccc2)CC1 | 0 | - | 39 | 0
O=c1c2c(nc3n1CCCCC3)sc1c(O)c(Br)ccc12 | 0 | - | 54 | 0
CCN(CC)CCOc1c(Br)ccc2c1sc1nc3n(c(=O)c12)CCC3 | 0 | 0 | 0 | 0
C=CCn1c(SCC(=O)Nc2cc(C)on2)nc2sc(CC)cc2c1=O | 0 | - | 0 | 0
O=S(=O)(Nc1ccc(N2CCCCC2)cc1)c1cccc2cccnc12 | 0 | 0 | 38 | 0
O=C(CN(Cc1ccccc1)C(=O)c1cc2c(s1)CCC2)NCc1cccs1 | 0 | - | 35 | 0
Cc1c(NC(=O)Nc2cccc(Cl)c2)c(=O)n(-c2ccccc2)n1C | 0 | 0 | 37.4 | 0
Cn1c(-c2ccc(C=O)s2)nc2c3ccccc3c3ccccc3c21 | 0 | - | 0 | 0
CC(=O)C(C(C)=O)c1c(Cl)c(O)c(O)c2c(C(=O)c3ccccc3)coc12 | 0 | 0 | 0 | 0
Cc1cc2ncn(CC(O)COC3CCCCC3)c2cc1C (stereo unspecified) | 0 | 0 | 31 | 0
Cc1cc(C)n(-c2nc(Nc3ccccc3C)nc(-n3nc(C)cc3C)n2)n1 | 0 | - | 53 | 0
CCOc1ccccc1NC(=O)CCN1CCN(S(=O)(=O)c2ccc(Br)cc2)CC1 | 0 | 0 | 0 | 0
Cc1cccc(N2CCN(C(=O)CCn3c(=S)[nH]c4cc5c(cc4c3=O)OCO5)CC2C)c1 (stereo unspecified) | 0 | 0 | 0 | 0
Fc1ccc(Nc2nc(Oc3ccccc3F)nc(N3CCCC3)n2)cc1 | 0 | - | 0 | 0
COC(=O)c1cc(OC)c(OC)cc1NC(=O)CSc1ccccc1 | 0 | - | 43 | 0
COc1ccc(-c2ccc(S(=O)(=O)N3CCOCC3)cc2)cc1 | 0 | 0 | 0 | 0
O=C(Nc1nc2ccccc2s1)C1CC(=O)N(c2ccc(Br)cc2)C1 (stereo unspecified) | 0 | - | 46 | 0
SMILES | Ecoli WT expand | tolC growth inh | PostGolgi ctrl | PostGolgi yeast
CCOC(=O)c1c(C)noc1CP(=O)(c1ccccc1)c1ccccc1 | 0 | 0 | 0 | 0
COC(=O)Cc1c(C)c2ccc(OCC(C)=O)c(C)c2oc1=O | 0 | 0 | 0 | 0
Cc1cc(O)c(-c2cc(C(=O)NCc3ccc4c(c3)OCO4)[nH]n2)cc1C | 0 | 0 | 0 | 0
CCn1c(SCC(=O)N2CCc3ccccc3C2)nc2c1c(=O)n(C)c(=O)n2C | 0 | 0 | 0 | 0
Brc1ccc(-c2nc(-c3cccnc3)no2)o1 | 0 | 0 | 0 | 0
CCn1c(=O)cc(SCC(=O)NCCN2CCN(Cc3ccccc3)CC2)c2ccccc21 | 0 | 0 | 34 | 0
COCc1nc2ccccc2n1CCOc1ccccc1OC | 0 | 0 | 0 | 0
Cc1cc(C(=O)NCc2ccco2)no1 | 0 | - | 0 | 30.3
Clc1ccc(CSc2nnc(CNc3cccc(Cl)c3)o2)cc1 | 0 | - | 45 | 0
O=C1c2cccc3c(O)ccc(c23)C(=O)N1Cc1ccccc1 | 0 | - | 0 | 30
COc1ccc(C(C)=O)c(Oc2nc(CN3CCOCC3)nc3scc(-c4cccs4)c23)c1 | 0 | 0 | 42 | 0
Cc1cc(C)n(-c2nc3ccccc3nc2N2CCCC2)n1 | 0 | - | 0 | 0
CCOC(=O)C(C)Sc1nnc(Cc2cc(=O)[nH]c(=O)[nH]2)n1-c1ccc(OCC)cc1 (stereo unspecified) | 0 | 0 | 0 | 0
COc1ccc(/C=N/Nc2nnc(-c3ncc[nH]3)c3ccccc23)cc1 | 0 | - | 0 | 0

Compound activity (PubChem)
